# The list is not random: actives were taken first. Their share in the collection is about 2.7%.
# NR1D1 modulator = modulators of human Rev-erb alpha DNA binding | Rev-erbα–FITC-DNA binding, fluorescence polarization, 90 min | activity, % at 10 µM | P20393 | 370,000 tested, 0.79% active;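 active means activity above about 14%, limit read from the data; passing the limit was not always enough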;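 further: 0% = DMSO wells with 35 nM protein and 100% = DMSO wells with 750 nM protein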
# NR2E3 ag-1 = human photoreceptor-specific nuclear receptor agonism; Q9Y5X4; CHO-S Gal4-NCOR/VP16-NR2E3 two-hybrid, luciferase; inhibition of corepressor binding, % at 3.98 µM; 360,000 tested, 0.35% active; AID 602229;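 active means inhibition above the mean of all tested compounds plus 3 SD, cut at about 70% in these data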;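 further: 0% = DMSO with NR2E3 transfected cells and 100% = cells lacking NR2E3 construct; higher means lower luciferase signal from less NR2E3 corepressor binding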
# NR2E3 ag-2 = NR2E3 (human) agonism | Q9Y5X4 | GST-NR2E3/biotin-RetCOR TR-FRET, 1536-well | inhibition of corepressor binding, % at 4.78 µM | 320,000 tested, 0.12% active;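 active means percent inhibition above the cutoff of mean plus 3 SD of all tested compounds, set per screening campaign, cut at about 20% in these data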;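 further: 0% = DMSO wells and 100% = biotin wells as full block of FRET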
#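 Assay system: NR2E3–RetCOR corepressor complex. Quantity: 1.35 nM GST-NR2E3. Buffer or medium: pH 7.5 Tris-based buffer. Reagent: biotinylated RetCOR corepressor at 7 nM final. Schedule: 5 h at 4 °C. Detection: TR-FRET, emission read at 617 and 671 nm. Replicates: one well per compound, singlicate testing.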
# PG9 Ab binder = small molecules binding HIV-1 gp120 antibody PG9; TR-FRET gp120-PG9 antibody binding; inhibition, % at 6.7 µM; 360,000 tested, 0.43% active; AID 624416; in the data active means inhibition above about 8.5%
# MC4R ag barr = activates human MC4R beta-arrestin recruitment. P32245. U2OS MC4R beta-arrestin complementation, luminescence; percent of melanotan II response, DMSO zero. activation, % at 8.9 µM. 360,000 tested, 0.98% active. AID 540308;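 active means activation above a per-plate cutoff, the mean activation of sample wells on that plate plus 3 SD, cut at about 8% in these data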
# Target sequence (P32245 whole entry, looked up): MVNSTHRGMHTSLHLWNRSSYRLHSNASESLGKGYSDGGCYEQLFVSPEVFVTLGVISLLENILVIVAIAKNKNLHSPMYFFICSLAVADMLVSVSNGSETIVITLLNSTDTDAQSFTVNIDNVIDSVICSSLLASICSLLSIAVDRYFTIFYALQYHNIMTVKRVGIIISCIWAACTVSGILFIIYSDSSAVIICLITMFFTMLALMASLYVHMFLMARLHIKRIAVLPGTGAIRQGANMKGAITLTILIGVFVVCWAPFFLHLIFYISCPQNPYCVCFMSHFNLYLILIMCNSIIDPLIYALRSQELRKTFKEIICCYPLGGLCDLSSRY
# MC4R antag cAMP = blocks human MC4R cAMP signaling | MC4R-expressing cells, MTII-stimulated cAMP, LANCE TR-FRET | inhibition, % at 6.5 µM | 360,000 tested, 0.48% active | AID 540295;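 active means inhibition above its plate's cutoff, the mean of tested wells on that plate plus 3 SD, cut at about 29% in these data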;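 further: 0% = Melanotan II alone and 100% = Melanotan II plus saturating MCL0020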
#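 Test system: U2OS cells stably expressing human melanocortin 4 receptor (MC4R); also added: Melanotan II challenge; compound: 6.5 µM single dose; timing: 30-min compound preincubation, 1-h Melanotan II challenge, 1-h detection, room temperature; signal: Eu-cAMP/anti-cAMP TR-FRET, emission 671 nm; repeats: one well per compound, no replicates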
# U2OS cAMP counter = U2OS forskolin cAMP inhibition counter-screen. shares compounds with MC4R antag cAMP. parental U2OS, LANCE TR-FRET. inhibition, % at 6.5 µM. 1,600 tested, 26% active. AID 602193;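 active means mean inhibition over triplicates above the low-control well mean plus 3 SD, set per campaign, cut at about 13% in these data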;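 further: signal is single emission at 671 nm which falls as cellular cAMP rises; 0% = forskolin-stimulated wells and 100% = buffer without forskolin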
# MC4R antag conf = human MC4R cAMP antagonism confirmation. shares compounds with MC4R antag cAMP. MC4R-expressing cells, MTII-stimulated cAMP, TR-FRET. inhibition, % at 6.5 µM. 1,600 tested, 27% active; in the data active means inhibition above about 29%;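 further: 0% = agonist stimulated wells alone and 100% = agonist stimulated wells plus saturating reference antagonist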
# Starred values were filed as active, the others as inactive; . = not tested or not shown; ! = not confirmed by another sample.
SMILES,NR1D1 modulator,NR2E3 ag-1,NR2E3 ag-2,PG9 Ab binder,MC4R ag barr,MC4R antag cAMP,U2OS cAMP counter,MC4R antag conf
CCCC(C)n1[nH]c(=O)cc1N (centres undefined),0,4,1,0,-2,-2,.,.
O=C(Nc1nc2cc(Cl)ccc2s1)C1CCCN(S(=O)(=O)c2cccc3cccnc23)C1 (centres undefined),.,22,-2,.,3,29*,2,19
CC(=O)c1ccc(-n2c(CCC(=O)O)ccc2-c2ccc(C)cc2)cc1,.,-25,-2,.,-1,30*,1,16
C=CCc1cccc2cc(C(=O)N3CCN(C(=O)c4ccccc4)CC3)c(=O)oc12,-2,-12,1,-2,1,30*,-2,-6
COc1cc(N=Nc2ccc(Br)cc2)cc(C=O)c1O,-14,15,.,-1,-2,34*,-5,-5
CC1(C)CC[C@]2(C(=O)O)CC[C@]3(C)C(=CC[C@@H]4[C@@]5(C)CC[C@H](O[C@@H]6O[C@H](C(=O)O)[C@@H](O)[C@H](O[C@@H]7OC[C@H](O)[C@H](O)[C@H]7O)[C@H]6O)C(C)(C)[C@@H]5CC[C@]43C)[C@@H]2C1,-7,31,.,-1,-2,111*,36*,22
Cc1cc(=O)oc2c1ccc1oc(/C(=N/O)c3ccccc3)c(C)c12,6,10,-1,-2,1,-1,.,.
COc1ccc2c(C=Nc3c(C)n(C)n(-c4ccccc4)c3=O)c(O)n(Cc3ccco3)c(=O)c2c1,2,-13,6,-2,-2,37*!,2,1
CCCOc1ccc(C(NC(=O)CC(C)C)NC(=O)CC(C)C)cc1OC,3,3,-2,-2,1,-1,.,.
COc1ccc(N2CCN(C(=O)C3Cc4ccccc4CN3C(=O)c3ccco3)CC2)cc1 (centres undefined),-1,23,2,-1,1,9,.,.
O=C(Cc1cc(=O)[nH][nH]1)N/N=C/c1cccc(Cl)c1Cl,-3,-9,7,-2,0,2,.,.
O=C(COC(=O)/C=C/c1ccco1)Nc1ncc(Cl)cc1Cl,-3,-6,5,-1,-1,31*,-4,-18
COc1cc(OC)cc(OC(=O)C2CCN(C(=O)c3ccc(F)cc3)CC2)c1,2,-7,-1,3,-2,15,.,.
CC(=O)OC1OCCOC1NC(=S)Nc1ccc(C)cc1 (centres undefined),0,-7,0,1,-1,32*,1,-8
Cc1cc(C(=O)COc2cc(F)ccc2[N+](=O)[O-])c(C)n1CC1CCCO1 (centres undefined),-2,7,.,0,3,33*,12,25
CCOc1cc(/C=N/Nc2ncc(C)c(=O)[nH]2)ccc1O,2,-21,0,-3,-1,-14,.,.
COc1ccc(NC(=O)c2cc(-c3ccccc3)on2)cc1OC,-4,-50,2,2,6,-4,.,.
CCS(=O)(=O)c1ncc(Cl)c(C(=O)Nc2ccc(S(=O)(=O)N(C)c3ccccc3)cc2)n1,0,37,-3,2,-5,52*,4,36*
O=C(Cn1ncc(Cl)c(Cl)c1=O)NC(=O)NC1CCCCC1,-2,20,.,0,-1,38*,36*,67*
COc1ccc(CC2(CO)CCN(Cc3cnn(C)c3C)CC2)cc1,-6,-32,-2,-2,-1,30*,-3,-14
COc1ccc(CC(N)c2csc(NC(=O)Nc3cccc(C(F)(F)F)c3)n2)cc1 (centres undefined),-3,-2,.,-1,0,2,.,.
COc1ccc(NC(=O)c2cc([N+](=O)[O-])ccc2N2CCN(C)CC2)cc1,-4,-29,-2,-2,1,29*,-1,2
CC(C)c1ccc(Nc2nnc(SC3CCOC3=O)s2)cc1 (centres undefined),2,-18,1,-1,-3,31*,41*,33*
CC(=O)Nc1ccc(S(=O)(=O)Nc2ccc3nc(C)sc3c2)cc1,1,43,.,1,0,16,.,.
Cc1ccc2nc(-c3ccc(NC(=S)NC(=O)C(C)C)cc3)sc2c1,6,-129,1,2,2,47*,5,19
SMILES,NR1D1 modulator,NR2E3 ag-1,NR2E3 ag-2,PG9 Ab binder,MC4R ag barr,MC4R antag cAMP,U2OS cAMP counter,MC4R antag conf
O=C(COC(=O)c1ccc(O)cc1)Nc1ccc(N2CCCCC2)cc1,-4,-7,0,-4,0,4,.,.
COc1ccc(CSCC(=O)N/N=C/c2ccc(OCC(=O)N3CCCCC3)cc2)cc1,0,-7,2,0,-2,4,.,.
CC1(C)CC(=O)C(C(C2=C(O)CC(C)(C)CC2=O)c2ccc(Br)s2)C(=O)C1 (centres undefined),3,-11,2,1,1,39*,12,12
COc1cccc(C(=O)Nc2ccc(C)cc2)c1,1,-119,4,-1,-2,6,.,.
COc1ccc(COc2cc(-c3cccc(OC)c3)nc3ccc(NC(=O)c4cccnc4)cc23)cc1,3,-25,3,-1,-2,33*,2,13
Cc1ccc(S(=O)(=O)NCC(=O)OCC(=O)NCc2ccc(F)cc2)cc1,3,16,1,-3,-2,34*,18*,18
O=C(Cn1ncc(Cl)c(Cl)c1=O)Nc1ccc2c(c1)OCO2,0,13,5,0,-4,37*,28*,66*
Cc1ccc(S(=O)(=O)N(C)CC(=O)OCC(=O)NC(=O)NC(C)C)cc1,2,-2,0,-1,-3,29*,10,23
Cn1nnnc1Sc1ncnc2scc(-c3cccc(S(C)(=O)=O)c3)c12,4,-14,5,0,0,1,.,.
Oc1ccc2ccccc2c1C1Nc2cccc3cccc(c23)N1,-7,11,3,.,0,10,.,.
CC(C)CN1CCN(C(=O)COC(=O)c2ccc(S(C)(=O)=O)c([N+](=O)[O-])c2)CC1,-7,-13,.,0,-1,31*,23*,41*
O=C(CN1C(=O)/C(=C2\SC(=S)N(C3CCS(=O)(=O)C3)C2=O)c2ccccc21)Nc1ccccc1 (centres undefined),-2,-4,0,-3,2,5,.,.
COc1ccc(CC2(CO)CCN(Cc3cc4ccccc4o3)CC2)cc1,0,-12,-7,2,-2,5,.,.
O=C(COc1ccc([N+](=O)[O-])cc1)Nc1ccc2c(c1)OCO2,-4,-17,-2,-1,2,32*,0,2
CCN(c1ccccc1)c1nc(C#N)nc(N(CC)c2ccccc2)n1,-2,-28,-1,-3,1,11,.,.
CCCc1nc(SCC(=O)Nc2nc3c(s2)CCCC3)c2ccccc2n1,0,-2,8,0,2,36*,11,27
NNC(=O)c1cc2nc(-c3cccs3)cc(C(F)(F)F)n2n1,-1,7,-2,-4,0,14,.,.
CCN(C[C@H]1N[C@@](Cc2ccccc2)(C(=O)OC)[C@H]2C(=O)N(Cc3ccccc3)C(=O)[C@@H]12)S(=O)(=O)c1ccc(C(F)(F)F)cc1,2,-49,.,-2,3,38*,1,1

# Screening data from PubChem BioAssay.
